The source made the active and inactive calls. No cut-off for these calls is given here.

Assay [1] concerns Rattus norvegicus. Briefly: CNS activity in rat assessed as increase in latency to kill at 10 mg/kg, po by muricidal rat test. The arrangement: dose 10 mg/kg. It counts as functional, organism-based. The gist of the method:
(§1)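 Oral dosing in rats in the septal-lesioned and muricidal assays, with a 10 mg/kg po screening dose. Active compounds were titrated down to a minimum effective dose. Vehicle controls were given on the same injection-volume basis.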

Assay [2] has as its system Mus musculus. Briefly: CNS activity in mouse assessed as decrease in early exploratory behavior in activity cage at 20 mg/kg, po. It counts as functional, organism-based. Also on record: dose 20 mg/kg. The gist of the method:
(§2)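 Oral dosing in mice, with a 20 mg/kg po screening dose. Active compounds were titrated down to a minimum effective dose. Vehicle controls were given on the same injection-volume basis.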

For assay [3], the system named is Rattus norvegicus. Nature of the assay: CNS activity in rat assessed as decrease in septal-lesioned-induced hyperactivity at 10 mg/kg, po by septal-lesioned rat test. It counts as functional, organism-based. The arrangement: dose 10 mg/kg. The gist of the method: as §1
Assay [4] has as its system Mus musculus. Nature of the assay: CNS activity in po dosed mouse assessed as decrease in early exploratory behavior in activity cage. As to conditions: read-out: MED. It counts as functional. Put shortly: as §2
Assay [5] relates to Rattus norvegicus. Briefly: CNS activity in po dosed rat assessed as increase in latency to kill by muricidal rat test. It counts as functional. As to conditions: read-out: MED. Put shortly:
as §1

The subject of assay [6] is Rattus norvegicus. Briefly: CNS activity in po dosed rat assessed as decrease in septal-lesioned-induced hyperactivity by septal-lesioned rat test. The class given is functional. As to conditions: read-out: MED. The gist of the method:
as §1

Turning to `CCCCCCC(C)(C)c1cc(O)c2c(c1)OC(=O)C(C)(C)C1=C2CC(C)CC1` (centres undefined), the result in the assay on Rattus norvegicus [1], in the assay with Mus musculus [2] and with Rattus norvegicus [3] was inactive.

Take `CCCCCCC(C)(C)c1cc(O)c2c(c1)OC(C)(C)CC1=C2CC(C)CC1` (centres undefined): the minimal effective dose in the assay on Mus musculus [4] and in the assay on Rattus norvegicus [5] was 2.5 mg/kg in each case. Besides, the result with Rattus norvegicus [3] was inactive.

Regarding `CCCCCCC(C)(C)c1cc(O)c2c(c1)OC(=O)CC1=C2CC(C)CC1` (centres undefined), the minimal effective dose in the assay with Mus musculus [4] and with Rattus norvegicus [5] was 5 mg/kg in each case. In the assay with Rattus norvegicus [3], the outcome was inactive.

As to `CCCCCCC(C)(C)c1cc(O)c2c(c1)OC(C)(C)C1=C2CC(C)CC1` (centres undefined), the minimal effective dose stood at 0.62 mg/kg in the assay on Mus musculus [4], 1.25 mg/kg with Rattus norvegicus [6] and 0.62 mg/kg with Rattus norvegicus [5].

Consider `CCCCCc1cc(O)c2c(c1)OC(C)(C)[C@@H]1CCC(C)=C[C@@H]21` [DRONABINOL], for which the minimal effective dose in the assay on Mus musculus [4] stood at 10 mg/kg; with Rattus norvegicus [5], 5 mg/kg. Also, the outcome in the assay on Rattus norvegicus [3] was inactive.

For the compound `CCCCCCC(C)(C)c1cc(O)c2c(c1)OCC(C)(C)C1=C2CC(C)CC1` (centres undefined), in the assay with Mus musculus [4], the minimal effective dose was 20 mg/kg. The result with Rattus norvegicus [1] and with Rattus norvegicus [3] was inactive.

Turning to `CCCCCCC(C)(C)c1cc(O)c2c3c(c(=O)oc2c1)CCC(C)C3` (centres undefined), the outcome in the assay on Rattus norvegicus [1], in the assay with Mus musculus [2] and with Rattus norvegicus [3] was inactive.

As to `CCCCCCC(C)(C)c1cc(O)c2c(c1)OCCC1=C2CC(C)CC1` (centres undefined), the minimal effective dose with Mus musculus [4], with Rattus norvegicus [6] and in the assay on Rattus norvegicus [5] was 1.25 mg/kg each time.
